Assay [1] relates to B16. Put plainly: Difference in body weight in grams between test and control animals at a dose of 40 mg/kg intraperitoneally. The class given is functional, Mus musculus. The conditions noted are these: route intraperitoneal. A digest of the protocol: (§1)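 B16 melanoma system: 10⁶ tumor cells inoculated ip on day 0. Drug given ip once daily for 9 days (Q01Dx09) starting day 1, dose as mg/kg body weight per injection. Read-out is the body-weight difference in grams, treated minus control animals. Early deaths, taken as toxicity, are scored on day 4.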

Assay [2] relates to B16. Put plainly: Antitumor activity in B16 Melanoma system animals is indicated by survivors on day 4 at a dose of 20 mg/kg intraperitoneally. The class given is functional, Mus musculus. Details: reference not given here. The conditions noted are these: route intraperitoneal. In a few lines: (§2)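 B16 melanoma, 10^6 cells inoculated ip on day 0. Ip treatment started day 1, schedule Q01Dx09 (one dose daily for 9 days). The score is live animals on day 4 over total animals; early deaths are taken as drug toxicity.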

Assay [3] concerns B16. The assay is described as follows: Difference in body weight in grams between test and control animals at a dose of 10 mg/kg intraperitoneally. The class given is functional, Mus musculus. The conditions noted are these: route intraperitoneal. In a few lines: as §1
Assay [4] relates to B16. Put plainly: Percent of median lifetime of test animals divided by the median lifetime of control animals at a dose of 5 mg/kg intraperitoneally. The class given is functional, Mus musculus. The conditions noted are these: route intraperitoneal. A digest of the protocol:
(§3)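 B16 melanoma inoculated ip (10⁶ cells) on day 0. Daily ip treatment for 9 days (Q01Dx09) begins day 1, dosed per injection in mg/kg. %T/C is the median lifespan of treated animals divided by that of tumored untreated controls, ×100. Cures are animals alive on the last test day. Toxic deaths are assessed on day 4.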

Assay [5] relates to B16. The assay is described as follows: Difference in body weight in grams between test and control animals at a dose of 5 mg/kg intraperitoneally. The class given is functional, Mus musculus. The conditions noted are these: route intraperitoneal. In a few lines:
as §1

Assay [6] concerns B16. The assay is described as follows: Percent of median lifetime of test animals divided by the median lifetime of control animals at a dose of 40 mg/kg intraperitoneally. The class given is functional, Mus musculus. The conditions noted are these: route intraperitoneal. In a few lines: as §3
Assay [7] deals with B16. Put plainly: Percent of median lifetime of test animals divided by the median lifetime of control animals at a dose of 2.5 mg/kg intraperitoneally. The class given is functional, Mus musculus. The conditions noted are these: route intraperitoneal. In a few lines: as §3
Assay [8] relates to B16. The assay is described as follows: Antitumor activity in B16 Melanoma system animals is indicated by survivors on day 4 at a dose of 10 mg/kg intraperitoneally. The class given is functional, Mus musculus. Details: reference not given here. The conditions noted are these: route intraperitoneal. In a few lines: as §2
In assay [9] the test system is B16. The assay is described as follows: Antitumor activity in B16 Melanoma system animals is indicated by survivors on day 4 at a dose of 2.5 mg/kg intraperitoneally. The class given is functional, Mus musculus. Details: reference not given here. The conditions noted are these: route intraperitoneal. A digest of the protocol: as §2
Assay [10] has as its system B16. Put plainly: Percent of median lifetime of test animals divided by the median lifetime of control animals at a dose of 10 mg/kg intraperitoneally. The conditions noted are these: route intraperitoneal. The class given is functional, Mus musculus. A digest of the protocol:
as §3

Assay [11] relates to B16. Put plainly: Difference in body weight in grams between test and control animals at a dose of 20 mg/kg intraperitoneally. The class given is functional, Mus musculus. The conditions noted are these: route intraperitoneal. A digest of the protocol:
as §1

Assay [12] concerns B16. Put plainly: Antitumor activity in B16 Melanoma system animals is indicated by survivors on day 4 at a dose of 5 mg/kg intraperitoneally. The class given is functional, Mus musculus. The conditions noted are these: route intraperitoneal. A digest of the protocol:
as §2

Assay [13] has as its system B16. The assay is described as follows: Difference in body weight in grams between test and control animals at a dose of 2.5 mg/kg intraperitoneally. The conditions noted are these: route intraperitoneal. The class given is functional, Mus musculus. A digest of the protocol:
as §1

Assay [14] relates to B16. Put plainly: Antitumor activity in B16 Melanoma system animals is indicated by survivors on day 4 at a dose of 40 mg/kg intraperitoneally. The conditions noted are these: route intraperitoneal. The class given is functional, Mus musculus. A digest of the protocol:
as §2

Assay [15] relates to B16. Put plainly: Percent of median lifetime of test animals divided by the median lifetime of control animals at a dose of 20 mg/kg intraperitoneally. The class given is functional, Mus musculus. The conditions noted are these: route intraperitoneal. A digest of the protocol: as §3
Assay [16] deals with B16. Put plainly: Percent of median lifetime of test animals divided by the median lifetime of control animals at a dose of 40 mg/kg intraperitoneally; Toxic. The class given is functional, organism-based. Details: dose 40 mg/kg. The conditions noted are these: Mus musculus. A digest of the protocol:
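B16 melanoma, 10^6 cells ip on day 0, ip treatment from day 1, Q01Dx09 (single dose daily for 9 days). %T/C is median lifetime of treated over untreated tumored controls, times 100. Early deaths are assessed on day 4 for toxicity. Cures are animals alive on the last test day.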

The subject of assay [17] is B16. The assay is described as follows: Percent of median lifetime of test animals divided by the median lifetime of control animals at a dose of 22 mg/kg intraperitoneally. The class given is functional, Mus musculus. The conditions noted are these: route intraperitoneal. In a few lines: as §3
For assay [18], the system named is B16. Put plainly: Percent of median lifetime of test animals divided by the median lifetime of control animals at a dose of 44 mg/kg intraperitoneally. The class given is functional, Mus musculus. The conditions noted are these: route intraperitoneal. In a few lines:
as §3

Assay [19] deals with B16. Put plainly: Difference in body weight in grams between test and control animals at a dose of 44 mg/kg intraperitoneally. The class given is functional, Mus musculus. The conditions noted are these: route intraperitoneal. In a few lines: as §1
The subject of assay [20] is B16. Put plainly: Percent of median lifetime of test animals divided by the median lifetime of control animals at a dose of 2.75 mg/kg intraperitoneally. The conditions noted are these: route intraperitoneal. The class given is functional, Mus musculus. In a few lines:
as §3

For assay [21], the system named is B16. Put plainly: Antitumor activity in B16 Melanoma system animals is indicated by survivors on day 4 at a dose of 5.5 mg/kg intraperitoneally. The class given is functional, Mus musculus. The conditions noted are these: route intraperitoneal. A digest of the protocol:
as §2

Assay [22] relates to B16. Put plainly: Percent of median lifetime of test animals divided by the median lifetime of control animals at a dose of 5.5 mg/kg intraperitoneally. The class given is functional, Mus musculus. The conditions noted are these: route intraperitoneal. A digest of the protocol:
as §3

Assay [23] deals with B16. Put plainly: Percent of median lifetime of test animals divided by the median lifetime of control animals at a dose of 11 mg/kg intraperitoneally. The conditions noted are these: route intraperitoneal. The class given is functional, Mus musculus. In a few lines:
as §3

In assay [24] the test system is B16. The assay is described as follows: Antitumor activity in B16 Melanoma system animals is indicated by survivors on day 4 at a dose of 11 mg/kg intraperitoneally. The class given is functional, Mus musculus. The conditions noted are these: route intraperitoneal. A digest of the protocol: as §2
Assay [25] has as its system B16. Put plainly: Antitumor activity in B16 Melanoma system animals is indicated by survivors on day 4 at a dose of 44 mg/kg intraperitoneally. The class given is functional, Mus musculus. The conditions noted are these: route intraperitoneal. A digest of the protocol:
as §2

The test system of assay [26] is B16. Put plainly: Antitumor activity in B16 Melanoma system animals is indicated by survivors on day 4 at a dose of 2.75 mg/kg intraperitoneally. The class given is functional, Mus musculus. The conditions noted are these: route intraperitoneal. A digest of the protocol: as §2
For assay [27], the system named is B16. The assay is described as follows: Antitumor activity in B16 Melanoma system animals is indicated by survivors on day 4 at a dose of 22 mg/kg intraperitoneally. The class given is functional, Mus musculus. The conditions noted are these: route intraperitoneal. A digest of the protocol:
as §2

In assay [28] the test system is B16. The assay is described as follows: Difference in body weight in grams between test and control animals at a dose of 22 mg/kg intraperitoneally. The class given is functional, Mus musculus. The conditions noted are these: route intraperitoneal. In a few lines:
as §1

As for `CC(=O)OC1C(=O)[C@@]2(C)[C@H]([C@H](OC(=O)c3ccccc3)[C@]3(O)CC(OC(=O)C(OC(=O)CCC(=O)O)C(NC(=O)c4ccccc4)c4ccccc4)C(C)=C1C3(C)C)[C@]1(OC(C)=O)CO[C@@H]1C[C@@H]2O` (some centres undefined), the Weight difference in the assay with B16 [1] amounted to 0 g; with B16 [3], 0.4 g; in the assay with B16 [5] it was 0.4 g; with B16 [11], 0 g; with B16 [13] it was 0 g. In addition, the Activity in the assay with B16 [2], in the assay with B16 [8], in the assay with B16 [9] and in the assay on B16 [14] was 10 throughout. Also, the T/C in the assay with B16 [4] was 154%; in the assay with B16 [6], 185%; with B16 [7], 119%; with B16 [10] it was 159%; with B16 [15], 154%. Moreover, the “Survivors on day 4” value in the assay with B16 [12] amounted to 10.

On to `CC(=O)OC1C(=O)[C@@]2(C)[C@H]([C@H](OC(=O)c3ccccc3)[C@]3(O)CC(OC(=O)C(O)C(NC(=O)c4ccccc4)c4ccccc4)C(C)=C1C3(C)C)[C@]1(OC(C)=O)CO[C@@H]1C[C@@H]2O` (some centres undefined), for which the Weight difference in the assay on B16 [1] is -1.2 g; in the assay on B16 [3] it was 0 g; in the assay on B16 [5], -0.2 g; in the assay with B16 [11], 0 g. In addition, the Activity in the assay on B16 [2], with B16 [8] and in the assay on B16 [14] was 10 in each case. Also, the T/C is 175% in the assay on B16 [4], “Toxic” in the assay with B16 [16], 139% in the assay on B16 [10] and 96% with B16 [15]. In addition, the “Survivors on day 4” value with B16 [12] was determined as 10.

With `CC(=O)OC1C(=O)[C@]2(C)[C@@H](OC(=O)CCC(=O)[O-])C[C@H]3OC[C@@]3(OC(C)=O)[C@H]2[C@H](OC(=O)c2ccccc2)[C@]2(O)CC(OC(=O)C(OC(=O)CCC(=O)[O-])C(NC(=O)c3ccccc3)c3ccccc3)C(C)=C1C2(C)C.[Na+].[Na+]` (some centres undefined), the T/C is 109% in the assay with B16 [17]; 166% with B16 [18]; 120% in the assay on B16 [20]; 114% in the assay with B16 [22]; 149% in the assay on B16 [23]. Besides, the Weight difference in the assay with B16 [19] and in the assay on B16 [28] was 0 g each time. For the same molecule, the Activity with B16 [21], with B16 [24], in the assay on B16 [25], in the assay on B16 [26] and in the assay with B16 [27] was 10 each time.

The values are drawn from ChEMBL document CHEMBL1124441, “Synthesis of congeners and prodrugs. 3. Water-soluble prodrugs of taxol with potent antitumor activity” (1989).
